Compounds with a hit are over-represented: about 1.9% of the library has one in this group of screens.
bCat nuc transl: alters nuclear translocation of beta-catenin in HeLa cells; AID 1665; immunofluorescence imaging; nuclear translocation activity, % at 5 µM; 190,000 tested, 0.3% active;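 active = nuclear translocation activity above 50% at 5 µM, with a well cell count of 50 or more; inconclusive = wells under 50 cells across six images, flagged as toxic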;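 also: per-cell ratio of nuclear to cytoplasmic median beta-catenin stain intensity; plate controls were DMSO negative control for no effect and GSK-3 inhibitor IX positive control for full effect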
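System: HeLa cells, endogenous beta-catenin; compound dosing: 5 µM primary single dose, 0.1% DMSO, 0.02–20 µM confirmation series; incubation: 24 h compound exposure at 37°C, 5% CO2; signal: beta-catenin immunofluorescence imaging with DAPI; evaluation: % activation, nuclear-to-cytoplasmic median beta-catenin signal ratio per cell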
ROMK primary: modulates human ROMK potassium channel activity. P48048. Tet-inducible ROMK, thallium flux fluorescence; actives lie on both sides. B-score at 10 µM. 130,000 tested, 2% active. AID 1918;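 active = signal ratio slope over the read window, or its plate-corrected B-score, at least 3 SD from the plate mean, either direction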;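 also: B-score of the F/F0 ratio slope over 7 to 12 s after thallium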
Target sequence (P48048 whole entry, looked up): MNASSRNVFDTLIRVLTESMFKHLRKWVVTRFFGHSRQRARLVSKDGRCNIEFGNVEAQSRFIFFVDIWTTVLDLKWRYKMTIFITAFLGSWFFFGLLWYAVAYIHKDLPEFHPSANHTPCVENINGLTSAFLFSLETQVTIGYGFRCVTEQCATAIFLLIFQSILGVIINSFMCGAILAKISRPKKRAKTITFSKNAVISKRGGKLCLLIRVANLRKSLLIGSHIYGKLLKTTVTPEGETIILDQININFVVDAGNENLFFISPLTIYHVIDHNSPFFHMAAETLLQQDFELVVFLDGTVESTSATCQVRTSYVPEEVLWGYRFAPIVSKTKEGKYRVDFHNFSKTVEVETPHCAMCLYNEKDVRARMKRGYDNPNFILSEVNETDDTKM
MT stabilize HCS: microtubule stabilization, imaging screen; % tubulin-high responders, % at 10 µM; AID 2205; 200,000 tested, 0.83% active; HeLa tubulin immunostaining HCS, 24 h; share of cells brighter than vehicle mean+2SD;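 active = plate Z-score above 3 for both tubulin-high and condensed-nucleus cell shares, with cell loss under 80%, at 10 µM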;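 also: anti alpha tubulin signal scored within the nucleus-defined area of each cell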
ROMK retest: retested hit modulating human ROMK potassium channel; AID 1917; normalized thallium flux (F/F0 slope) at 10 µM; 3,000 tested, 54% active; ROMK thallium flux, fluorescence ratio; hits give low values; shares compounds with ROMK primary;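 active = Flux at 10 µM at least 3 SD below or above vehicle control mean in one or both replicates; inconclusive = no clear call, values can overlap the other calls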
Active calls of the source: *; u = inconclusive; x = not tested or not shown.

SMILES	bCat nuc transl	ROMK primary	MT stabilize HCS	ROMK retest
COc1ccc(C2(c3ccc(O)cc3O)CC(c3ccccc3Cl)NC(=S)N2)cc1 (centres undefined)	-1	x	2	x
Cc1cc(N=Cc2cc(Br)ccc2O)no1	x	x	2	u
COc1cc(CNC2CCCC2)cc(Cl)c1OCc1ccc(F)cc1	5	x	2	x
O=C(N/N=C1/CC2C=CCC12)c1ccco1 (centres undefined)	0	-0.025	3	x
COc1ccc(-c2[nH]ncc2CN2CCC(C(=O)c3ccc(F)cc3)CC2)cc1	-1	x	x	x
COc1cc(/C=N/NC(=O)c2ccccc2)ccc1O	-2	0.36	10	x
CC(NC(=O)CCCOc1ccc(Cl)cc1)c1ccccc1 (centres undefined)	0	-1.2	4	x
Cc1sc2c(=O)n3c(nc2c1C(=O)NC1CCCCC1)CCCCC3	-2	x	3	x
O=C(CSc1ccc2ccccc2n1)Nc1ccc(N2CCOCC2)cc1	2	-0.58	2	x
COC(=O)c1cn(C(=O)/C=C/c2ccc(OC)c(OC)c2)c2ccccc12	2	0.3	7	x
CCCCCCCCn1c2c(c(=N)c3ccccc31)CCC2	4	-6.6*	6	0.039*
Cc1c(/C(O)=C2/C(=O)C(=O)N(CCN(C)C)C2c2ccc(C(C)C)cc2)cnn1-c1ccccc1 (centres undefined)	0	x	x	x
CCCOc1cc(N(CC)CC)ccc1/C=C(/C#N)c1nc2ccc(C)cc2[nH]1	-1	-4.2*	2	0.039*
Cc1cc(/C=N/NC(=O)c2cccc(F)c2)c(C)n1-c1ccccc1	9	4.8*	16*	0.092
CSc1ccccc1Nc1ncnc(N)n1	8	x	x	x
Cc1ccc(-c2csc(NC(=O)c3ccc4c(=O)n5c(nc4c3)CCCCC5)n2)cc1	0	x	3	x
Cc1cccc(C(=O)NNC(=O)c2ccco2)c1	-1	0.15	2	x
O=C(c1cc2nc(C3CC3)cc(C(F)(F)F)n2n1)N1CCCC1	0	6.9*	2	0.079
CCNC(=O)c1ccccc1NC(=O)c1cccc(S(=O)(=O)N2CCC(C)CC2)c1	-1	x	1	0.072
COc1ccccc1C(=O)c1cc2ccc(O)cc2oc1=O	2	x	3	x
COC(=O)CN1C(=O)N/C(=C/c2ccccc2OC)C1=O	0	0.44	1	x
CS/C(=N\S(=O)(=O)c1ccccc1)c1ccccc1	-1	0.14	1	x
O=C(CNC(=O)c1cccs1)N/N=C/c1c[nH]c2ccccc12	-1	-0.25	2	x
CCOC(=O)C1=C(N)OC2=C(C(=O)CC(C)(C)C2)C1c1cc(CSc2nnnn2C)cs1 (centres undefined)	1	-4.1*	2	u
CC[C@@H](C)C(NC(=O)OC(C)(C)C)c1cn([C@@H](Cc2cc3ccccc3[nH]2)C(=O)N2CCN(C(=O)OC(C)(C)C)CC2)nn1 (some centres undefined)	-2	x	4	x
SMILES	bCat nuc transl	ROMK primary	MT stabilize HCS	ROMK retest
O=C(Nc1cccc(NC(=O)C2CCCO2)c1)c1ccco1 (centres undefined)	0	-1.8	2	x
COC(=O)c1cc(Cl)nc2ccccc12	-1	-0.98	3	x
Cc1ccc(/C=N/NC(=O)CNC(=O)c2cccs2)o1	0	0.6	2	x
Cc1nc(-c2ccccc2)sc1C(=O)NN	0	-1.4	7	x
Cc1cc(C)nc(SCc2cnc(C)nc2N)n1	0	0.23	1	x
COc1ccc2c(c1)C(=O)N(c1ccccc1OC)C(=O)C2	x	x	3	x
CC(=O)Nc1nc(-c2ccc3c(c2)CCN3S(C)(=O)=O)cs1	0	0.017	1	x
COc1cccc(CC(NC(C)=O)C(=O)NC2CCN(S(=O)(=O)c3ccc(F)cc3)CC2)c1OC (centres undefined)	0	-0.061	3	x
COc1ccc(-c2c(N)n[nH]c2C)cc1OC	-3	0.027	6	x
O=S(=O)(c1ccc(F)cc1)N1CCN(c2ccc(-c3ccccc3)nn2)CC1	-1	-0.097	7	x
Cc1ccc(OCc2nnc(SCC(=O)C(C)(C)C)n2Cc2ccco2)cc1	-6	-3.6*	3	0.075
O=C(NCCc1ccccc1)C1CCN(C(=O)c2ccc([N+](=O)[O-])cc2)CC1	2	-2.6	3	x
O=S(=O)(/N=C(/Sc1ccccc1)c1ccccc1)c1ccccc1	x	-2.8*	2	0.05*
O=C(Nc1ccccc1Cl)c1csc(-c2cccnc2)n1	-3	5.2*	x	0.1*
Cc1ccc(CNCC(=O)Nc2ccc(C)cc2Br)cc1	0	-0.52	7	x
COC(=O)c1ccc2c(=O)n(CCCCCC(=O)O)c(=S)[nH]c2c1	0	1.9	8	x
Cc1ccc(-c2csc(NC(=O)c3ccc(-c4ccccc4)cc3)n2)o1	0	x	7	x

High-throughput results: PubChem, several laboratories
